Where “and” joins values, the source holds several entries; their conditions need not be identical. Equal values may be shown once. Read-outs that look alike come from different tables or passages of the source.
Columns and labels:
MOLT-4 = experiment: cells; format: cell-based; conditions: MOLT-4, 10^−5 M, 48 h
SR = experiment: cells; format: cell-based; conditions: 10^−5 M, 48 h
A549/ATCC = experiment: cells; format: cell-based; conditions: A549/ATCC, 10^−5 M, 48 h
HOP-62 = experiment: cells; format: cell-based; conditions: HOP-62, 10^−5 M, 48 h
NCI-H23 = experiment: cells; format: cell-based; conditions: NCI-H23, 10^−5 M, 48 h
NCI-H322M = experiment: cells; format: cell-based; conditions: 10^−5 M, 48 h
NCI-H522 = experiment: cells; format: cell-based; conditions: NCI-H522, 10^−5 M, 48 h
HCT-116 = experiment: cells; format: cell-based; conditions: HCT-116, 10^−5 M, 48 h
SF-539 = experiment: cells; format: cell-based; conditions: SF-539, 10^−5 M, 48 h
M14 = experiment: cells; format: cell-based; conditions: M14, 10^−5 M, 48 h
SK-MEL-2 = experiment: cells; format: cell-based; conditions: SK-MEL-2, 10^−5 M, 48 h
SK-MEL-5 = experiment: cells; format: cell-based; conditions: SK-MEL-5, 10^−5 M, 48 h
IGROV1 = experiment: cells; format: cell-based; conditions: IGROV1, 10^−5 M, 48 h
OVCAR-3 = experiment: cells; format: cell-based; conditions: OVCAR-3, 10^−5 M, 48 h
OVCAR-5 = experiment: cells; format: cell-based; conditions: OVCAR-5, 10^−5 M, 48 h
OVCAR-8 = experiment: cells; format: cell-based; conditions: OVCAR-8, 10^−5 M, 48 h
ACHN = experiment: cells; format: cell-based; conditions: 10^−5 M, 48 h
BT-549 = experiment: cells; format: cell-based; conditions: BT-549, 10^−5 M, 48 h
MDA-MB-468 = experiment: cells; format: cell-based; conditions: MDA-MB-468, 10^−5 M, 48 h
ERK2 = ERK2 (Rattus norvegicus, UniProt P63086); experiment: in vitro radioactive kinase assay, Ets-1 phosphorylation by ERK2; format: biochemical; conditions: for effect of excess Ets-1 (100 μM) on inhibition of ERK2: 5 μM inhibitor, 100 μM vs 10 μM Ets-1, 100 μM ATP
Method in brief: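 Activated rat ERK2 (2 nM) was tested with His-Ets-1 (1–138) at 28–30 °C in HEPES pH 7.5 buffer with 11 mM MgCl2, BSA and 5% DMSO. Reactions were started with [γ-32P]ATP (10 or 100 μM).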

[1] = system: BRAF-mutant A375 melanoma cells; experiment: A375 cell viability, MTS assay; format: cell-based; conditions: Homo sapiens, A-375, 72 h, read-out: A375 Cell Viability IC50
Method in brief: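 A375 cells were kept in RPMI with 10% heat-inactivated FBS, Glutamax and penicillin/streptomycin at 37 °C in 5% CO2. 2000 cells per well were treated with a range of test compound doses for 72 h. Viability was read by MTS assay. Run in triplicate.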

[2] = system: ERK substrates (p90RSK and ELK) phosphorylation in A375 cells; experiment: western blotting of MAPK pathway phosphorylation in A375 cells after EGF; format: cell-based, human
Method in brief: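 A375 cells (1,000,000 per well) were seeded 24 h, then treated with DMSO or test compound (0.5–25 μM) in serum-free medium for 4 or 12 h. Cells were stimulated with 100 nM EGF for 10–15 min, lysed, and 60 μg lysate was blotted. Probes: phospho-p90RSK (Thr573), RSK, phospho-Elk-1 (Ser383), phospho- and total ERK1/2, phospho-JNK (Thr183/Tyr185). Done twice.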

A375 cells = experiment: anchorage dependent colony formation assay; format: cell-based, human; conditions: A375, 10–14 days
Method in brief: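 1000 A375 cells per 60 mm plate adhered for 24 h, then were treated with various test compound doses for 10–14 days. Plates were PBS-washed and fixed in 4% paraformaldehyde (15 min, room temperature). They were stained with 0.2% crystal violet in 20% methanol for 10 min, water-washed and imaged under microscope.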

[3] = system: caspase 3/7 in A375 cells; experiment: IncuCyte Caspase 3/7 apoptosis assay; format: cell-based, human; conditions: doses of 3.7 and 33.3 μM, after 48 and 72 h
Method in brief: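 2000 A375 cells per well adhered for 24 h, then received test compound doses plus a constant concentration of IncuCyte Caspase-3/7 reagent. Cells were imaged on IncuCyte ZOOM (10× objective) at set time points, and stained cells were counted. Apoptotic cell number was normalized to percentage area confluence at the final time point.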

[4] = system: cleaved PARP in A375 cells; experiment: PARP cleavage western blot; format: cell-based, human; conditions: 12 h exposure
Method in brief: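 A375 cells (1,000,000 per well) were seeded 24 h, then exposed to several test compound doses for 12 h before lysis in buffer with protease/phosphatase inhibitors. Protein was measured by Bradford. 60 μg lysate was run on 10% SDS-PAGE and blotted to PVDF. Blots were probed for PARP and cleaved PARP, with vinculin as loading control. Done twice.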

EKVX = experiment: NCI-60 SRB screen, Non-small cell lung cancer; format: cell-based, human; conditions: 10^−5 M, 48 h
A498 = experiment: NCI-60 SRB screen, Renal cancer; format: cell-based, human; conditions: A498, 10^−5 M, 48 h
[5] = ERK2 IC50, 100 μM ATP, 10 μM Ets-1
[6] = ERK2 IC50 at 100 μM ATP /10mM Ets-1, Table 4, 100 μM ATP /10mM Ets-1

Chain of ERK2 (P63086 whole entry): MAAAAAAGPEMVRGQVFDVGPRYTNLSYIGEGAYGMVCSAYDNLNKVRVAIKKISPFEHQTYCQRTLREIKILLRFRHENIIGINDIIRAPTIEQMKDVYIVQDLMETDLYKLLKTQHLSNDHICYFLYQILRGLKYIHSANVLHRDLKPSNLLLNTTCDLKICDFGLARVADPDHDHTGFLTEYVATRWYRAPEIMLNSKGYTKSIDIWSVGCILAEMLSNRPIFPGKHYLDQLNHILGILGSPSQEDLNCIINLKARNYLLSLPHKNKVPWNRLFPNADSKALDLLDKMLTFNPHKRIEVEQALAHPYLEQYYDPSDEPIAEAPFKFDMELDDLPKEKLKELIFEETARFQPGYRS

In the case of `O=C1C(Cl)=C(c2c(O)c3c(=O)n(-c4ccccc4)c4ccccc4c3oc2=O)C(=O)c2ccccc21` [compound 6, 3-(3-Chloro-1,4-dioxo-1,4-dihydronaphthalen-2-yl)-4-hydroxy-6-phenyl-2H-pyrano[3,2-c]quinoline-2,5(6H)-dione], the “Growth percent (G%)” value (MOLT-4) is reported as 16.13%, the “Growth percent (G%)” value (SR) is reported as 11.44% and the “Growth percent (G%)” value (A549/ATCC) is reported as 37.73%. For the same compound, the “Growth percent (G%)” value (HOP-62) was 36.07%, the “Growth percent (G%)” value (NCI-H23) was 38.22% and the “Growth percent (G%)” value (NCI-H322M) was 63.53%. For the same compound, the “Growth percent (G%)” value (NCI-H522) was 19.42%, the “Growth percent (G%)” value (HCT-116) was 41.72% and the “Growth percent (G%)” value (SF-539) was −5.45%. For the same compound, the “Growth percent (G%)” value (M14) was 44.74%, the “Growth percent (G%)” value (SK-MEL-2) was 23.06% and the “Growth percent (G%)” value (SK-MEL-5) was 17.66%. For the same compound, the “Growth percent (G%)” value (IGROV1) was 71.85%, the “Growth percent (G%)” value (OVCAR-3) was 2.15% and the “Growth percent (G%)” value (OVCAR-5) was 88.70%. For the same compound, the “Growth percent (G%)” value (OVCAR-8) was 48.24%, the “Growth percent (G%)” value (ACHN) was 28.55% and the “Growth percent (G%)” value (BT-549) was 12.26%. The “Growth percent (G%)” value (MDA-MB-468) was −27.29%, the “effect of excess Ets-1 (100 μM) on inhibition of ERK2” value (ERK2) was “did not rescue” and the IC50 (ERK2; ERK2 IC50, 10 μM ATP) was 0.09 µM and 0.086 µM. The IC50 (ERK2; [5]) was ~0.16 µM and 0.16 µM, the IC50 (ERK2; [6]) was 0.16 ± 0.02 µM and the IC50 [1] was 0.13 ± 0.03 µM. For the same compound, the “phosphorylation of ERK substrates (p90RSK and ELK), in words” value ([2]; A375, 0.5–25 μM, EGF stimulation) was “dose-dependent inhibition”, the “concentration enough to inhibit ELK phosphorylation” value ([2]; A375, 12 h, then EGF 100 nM) was 2.5 µM and the “concentration enough to inhibit p-90RSK phosphorylation” value ([2]; A375, 12 h, then EGF 100 nM) was 10 µM. For the same compound, the “effect on ERK or MKK½ phosphorylation or the JNK pathway” value ([2]; A375, EGF stimulation) was “no effect”, the “concentration at which inhibition of colony forming ability starts” value (A375 cells) was 2.5 µM and the “caspase 3/7 activity in A375” value [3] was “activation of caspase 3/7”. The “level of cleaved PARP in A375” value [4] was “elevated level”.
In the case of `O=C1c2ccccc2C(=O)c2c1oc1c2c(=O)[nH]c2ccccc21` [3a, Naphtho[2′,3′:4,5]furo[3,2-c]quinoline-6,7,12(5H)-trione], the “Growth percent (G%)” value (MOLT-4) is reported as 5.55%, the “Growth percent (G%)” value (SR) is reported as 43.80% and the “Growth percent (G%)” value (A549/ATCC) is reported as 97.18%. The “Growth percent (G%)” value (EKVX) was 27.35%, the “Growth percent (G%)” value (HOP-62) was 118.63% and the “Growth percent (G%)” value (NCI-H23) was 65.95%. For the same compound, the “Growth percent (G%)” value (NCI-H322M) was 89.28%, the “Growth percent (G%)” value (NCI-H522) was 54.81% and the “Growth percent (G%)” value (HCT-116) was 55.46%. The “Growth percent (G%)” value (SF-539) was 90.30%, the “Growth percent (G%)” value (M14) was 73.38% and the “Growth percent (G%)” value (SK-MEL-2) was 76.92%. For the same compound, the “Growth percent (G%)” value (SK-MEL-5) was 79.73%, the “Growth percent (G%)” value (IGROV1) was 55.11% and the “Growth percent (G%)” value (OVCAR-3) was −14.81%. For the same compound, the “Growth percent (G%)” value (OVCAR-5) was 102.37%, the “Growth percent (G%)” value (OVCAR-8) was 35.61% and the “Growth percent (G%)” value (A498) was 103.58%. The “Growth percent (G%)” value (ACHN) was 65.70%, the “Growth percent (G%)” value (BT-549) was 73.94% and the “Growth percent (G%)” value (MDA-MB-468) was −8.43%. The “effect of excess Ets-1 (100 μM) on inhibition of ERK2” value (ERK2) was “did not rescue”, the IC50 (ERK2; [5]) was 10.2 ± 1.2 µM and the IC50 (ERK2; [6]) was 10.2 ± 1.2 µM.
In the case of `Cn1c(=O)c2c(=O)c3c4c(oc3oc2c2ccccc21)C(=O)c1ccccc1C4=O` [5a, 5-Methyl-5H-naphthalen[2″,3″:4′,5′]furo[3′,2′:4′,5,6]pyrano [3,2-c]quinoline-6,7,8,13-tetraone], the “Growth percent (G%)” value (MOLT-4) is reported as 87.37%, the “Growth percent (G%)” value (SR) is reported as 92.01% and the “Growth percent (G%)” value (A549/ATCC) is reported as 85.17%. The “Growth percent (G%)” value (HOP-62) was 80.81%, the “Growth percent (G%)” value (NCI-H23) was 86.15% and the “Growth percent (G%)” value (NCI-H322M) was 91.04%. The “Growth percent (G%)” value (NCI-H522) was 78.37%, the “Growth percent (G%)” value (HCT-116) was 99.77% and the “Growth percent (G%)” value (SF-539) was 93.83%. For the same compound, the “Growth percent (G%)” value (M14) was 98.25%, the “Growth percent (G%)” value (SK-MEL-2) was 86.85% and the “Growth percent (G%)” value (SK-MEL-5) was 97.56%. For the same compound, the “Growth percent (G%)” value (IGROV1) was 65.92%, the “Growth percent (G%)” value (OVCAR-3) was 98.93% and the “Growth percent (G%)” value (OVCAR-5) was 102.02%. The “Growth percent (G%)” value (OVCAR-8) was 100.1%, the “Growth percent (G%)” value (ACHN) was 85.7% and the “Growth percent (G%)” value (BT-549) was 104.21%. The “Growth percent (G%)” value (MDA-MB-468) was 64.82%, the IC50 (ERK2; read-out: ERK2 IC50, 100 μM ATP, 10 μM Ets-1) was 108 ± 12.2 µM and the IC50 (ERK2; read-out: ERK2 IC50 at 100 μM ATP /10mM Ets-1, Table 4, 100 μM ATP /10mM Ets-1) was > 100 µM.

From publication PMC6543826 (Bioorganic chemistry, 2018)
